Source: ChEMBL document CHEMBL1123203, “Metal complexes of mitomycins” (1986)

Columns and labels:
P388 [1] = test: (§1) Activity against P-388 murine leukemia cells expressed as average weight change at a dose of 12.8 mg/kg per inj.; format: functional, organism-based; conditions: Mus musculus
In short: (§2)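 P-388 leukemia in vivo: 10^6 ascites cells implanted ip in female CDF1 mice. Six mice per dose level; 10 saline-injected controls. A parallel group of six mice per dose received mitomycin C in the same experiment as a reference. Tested at Bristol-Myers.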

P388 [2] = test: (§3) Activity against P-388 murine leukemia cells expressed as average weight change at a dose of 25.6 mg/kg per inj.; format: functional, organism-based; conditions: Mus musculus; in short: as §2
P388 [3] = test: Activity against P-388 murine leukemia cells expressed as median survival time (MST treated/MST control) at a dose of 25.6 mg/kg per inj.; format: functional
In short: (§4)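 P-388 leukemia in vivo: 10^6 ascites cells implanted ip into female CDF1 mice. Six mice per mitosane dose, 10 saline-injected controls, and a concurrent mitomycin C group of six mice per dose. Median survival time recorded; %T/C = MST treated/MST control × 100. 30-day survivors counted. Minimum effective dose set at %T/C 125.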

P388 [4] = test: Activity against P-388 murine leukemia cells expressed as median survival time (MST treated/MST control) at a dose of 12.8 mg/kg per inj.; format: functional; in short: as §4
P388 [5] = test: as §3; format: functional, Mus musculus
P388 [6] = test: (§5) Activity against P-388 murine leukemia cells expressed as average weight change at a dose of 3.2 mg/kg per inj.; format: functional, Mus musculus
P388 [7] = test: Activity against P-388 murine leukemia cells expressed as average weight change at a dose of 1.6 mg/kg per inj.; format: functional, Mus musculus
P388 [8] = test: Activity against P-388 murine leukemia cells expressed as median survival time (MST treated/MST control) at a dose of 3.2 mg/kg per inj.; format: functional, Mus musculus; in short: as §4
P388 [9] = test: Activity against P-388 murine leukemia cells expressed as median survival time (MST treated/MST control) at a dose of 6.4 mg/kg per inj.; format: functional, Mus musculus; in short: as §4
P388 [10] = test: Activity against P-388 murine leukemia cells at a dose of 3.2 mg/kg per inj.; format: functional, Mus musculus; in short: as §4
P388 [11] = test: (§6) Activity against P-388 murine leukemia cells expressed as average weight change at a dose of 6.4 mg/kg per inj.; format: functional, Mus musculus
P388 [12] = test: as §1; format: functional, Mus musculus
P388 [13] = test: Activity against P-388 murine leukemia cells expressed as median survival time (MST treated/MST control) at a dose of 1.6 mg/kg per inj.; format: functional, Mus musculus; in short: as §4
P388 [14] = test: Activity against P-388 murine leukemia cells expressed as median survival time (MST treated/MST control) at a dose of 4.8 mg/kg per inj.; format: functional, Mus musculus; in short: as §4
P388 [15] = test: Activity against P-388 murine leukemia cells expressed as median survival time (MST treated/MST control) at a dose of 0.8 mg/kg per inj.; format: functional, Mus musculus; in short: as §4
P388 [16] = test: Activity against P-388 murine leukemia cells expressed as median survival time (MST treated/MST control) at a dose of 0.4 mg/kg per inj.; format: functional, Mus musculus; in short: as §4
P388 [17] = test: Activity against P-388 murine leukemia cells expressed as average weight change at a dose of 0.2 mg/kg per inj.; format: functional, Mus musculus
P388 [18] = test: Activity against P-388 murine leukemia cells expressed as median survival time (MST treated/MST control) at a dose of 0.2 mg/kg per inj.; format: functional, Mus musculus; in short: as §4
P388 [19] = test: Activity against P-388 murine leukemia cells expressed as average weight change at a dose of 0.8 mg/kg per inj.; format: functional, Mus musculus
P388 [20] = test: Activity against P-388 murine leukemia cells expressed as average weight change at a dose of 0.4 mg/kg per inj.; format: functional, Mus musculus
P388 [21] = test: Activity against P-388 murine leukemia cells at a dose of 4.8 mg/kg per inj.; format: functional, Mus musculus; in short: as §4
P388 [22] = test: Activity against P-388 murine leukemia celLS at a dose of 3.2 mg/kg per inj.; format: functional, Mus musculus; in short: as §4
P388 [23] = test: as §6; format: functional, organism-based; conditions: Mus musculus; in short: as §2
P388 [24] = test: as §5; format: functional, organism-based; conditions: Mus musculus; in short: as §2

Row | Molecule | MST (P388 [4]; Mus musculus) | Activity (P388 [5]) [g] | Activity (P388 [6]) [g] | Activity (P388 [7]) [g] | MST (P388 [8]) | MST (P388 [9]) | MST (P388 [3]) | MST (P388 [4]) | Activity (P388 [11]) [g] | Activity (P388 [12]) [g] | MST (P388 [13]) | other results
1 | 3-[6-(1,1-copperdichloro-1H,2H,3H,4H-pyrido[1,2-c]pyrimidin-9-ium-2-yl)-8a-methoxy-5-methyl-4,7-dioxo-(8aR)-1,1a,2,4,7,8,8a,8b-octahydroazireno[3',2':3,4]pyrrolo[1,2-a]indol-8-yl]methyloxocarboxamide | 122 | – | – | – | – | – | – | – | – | – | – | av wt change (P388 [1]): 0.2 g; av wt change (P388 [2]): -1.4 g; MST (P388 [3]; Mus musculus): 128
2 | COC1c2c(COC(=N)[O-])c3c(n2CC1N)C(=O)C(C)=C(N)C3=O.Cl.[Zn+] (stereo not given) | – | -0.7 | 2 | 0.5 | 139 | 133 | 178 | 144 | 0.7 | 0.4 | 122 | T/C (P388 [10]): 194%
3 | CO[C@@]12C(COC(N)=O)C3=C(C(=O)C(C)=C(NCCN4CCNCC4)C3=O)N1CC1NC12 (stereo not given in full) | – | -0.6 | – | – | – | 113 | 138 | 125 | 2.1 | 1.2 | – | T/C (P388 [14]): 213%
4 | CO[C@@]12C(COC(N)=O)C3=C(C(=O)C(C)=C(NCCc4ccccn4)C3=O)N1CC1NC12 (stereo not given in full) | – | -2.7 | -0.9 | -0.4 | 163 | 213 | >375 | 256 | -1.1 | -1.8 | 163 | MST (P388 [15]): 138; MST (P388 [16]): 125; Activity (P388 [17]): -0.5 g; T/C (P388 [10]): 319%; MST (P388 [18]): 125; Activity (P388 [19]): -0.3 g; Activity (P388 [20]): -0.6 g
5 | COC1c2c(COC(N)=O)c3c(n2CC1N)C(=O)C(C)=C(N)C3=O.Cl (stereo not given) | – | 0.6 | – | – | – | 110 | 130 | 115 | 1.9 | 0.4 | – | T/C (P388 [21]): >165%
6 | Platinium II Complex N7-[2-(2-Pyridyl)ethyl]mitomycin C | 110 | – | – | – | – | – | – | – | – | – | – | Activity (P388 [5]; Mus musculus): -0.2 g; T/C (P388 [14]; Mus musculus): 230%; MST (P388 [3]; Mus musculus): 125; Activity (P388 [12]; Mus musculus): 0.5 g
7 | CO[C@@]12[C@H](COC(N)=O)C3=C(C(=O)C(C)=C(NCCN4CCNCC4)C3=O)N1C[C@@H]1N[C@@H]12.Cl.Cl.[Zn+2] | – | -0.6 | – | – | – | – | 100 | 90 | – | 1.2 | – | T/C (P388 [14]): 213%
8 | CO[C@@]12[C@H](COC(N)=O)C3=C(C(=O)C(C)=C(NCCc4ccccn4)C3=O)N1C[C@@H]1N[C@@H]12.Cl.Cl.[Zn+2] | – | -1.3 | 0.1 | 0.8 | 133 | 139 | 161 | 156 | -0.6 | -0.4 | 122 | T/C (P388 [22]): 194%
9 | 2-amino-9-(2-carbamoyloxomethyl)-1-methoxy-6-methyl-5,8-dioxo-2,3,5,8-tetrahydro-1H-pyrrolo[1,2-a]indol-7-yl(dichlorocopper)ammonium; Copper chloride | 100 | – | – | – | – | – | – | – | – | – | – | Activity (P388 [1]): 0.3 g; Activity (P388 [2]): -3.1 g; Activity (P388 [23]): 0.8 g; MST (P388 [8]; Mus musculus): 100; MST (P388 [9]; Mus musculus): 100; T/C (P388 [10]; Mus musculus): 100%; Activity (P388 [24]): 0.9 g
